From ChEMBL document CHEMBL5230161, “Exploring structural effects in a new class of NRF2 inhibitors” (RSC Med Chem, 2023) come the findings set out here.

Converted amounts (≈) assume the structure as drawn. The source made the active and inactive calls. The rule behind the calls is not given here.

The first data set relates to A549. The experiment in a line: Antiproliferative activity against human A549 cells assessed as inhibition of cell growth incubated for 72 hrs by MTT assay.
Details: not given
More on the design: scale not given: the % may be the effect or the level left. In kind it is functional. In outline:
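A549 human lung cancer cells exposed to a single 5 μmol L⁻¹ dose for 72 h; viability read by MTT assay.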
On the technique in general: Tetrazolium assays rely on reduction of a dye to a coloured formazan, in cell work by metabolically active cells.
For the compound `Cc1nc(Nc2cccc(I)c2)c(C#N)cc1-c1ccccc1`, the Activity was determined as 26.6%.

As to `Cc1cc(Br)cc(Nc2nc(C)c(-c3ccccc3)cc2C#N)c1`, the Activity came to 35.3%.

`Cc1cc(C)cc(Nc2nc(C)c(-c3ccccc3)cc2C#N)c1`: the Activity is recorded as 9.8%.

The target of the next data set is T1, Nuclear factor erythroid 2-related factor 2 (Homo sapiens) (UniProt Q16236).
T1 sequence (whole entry): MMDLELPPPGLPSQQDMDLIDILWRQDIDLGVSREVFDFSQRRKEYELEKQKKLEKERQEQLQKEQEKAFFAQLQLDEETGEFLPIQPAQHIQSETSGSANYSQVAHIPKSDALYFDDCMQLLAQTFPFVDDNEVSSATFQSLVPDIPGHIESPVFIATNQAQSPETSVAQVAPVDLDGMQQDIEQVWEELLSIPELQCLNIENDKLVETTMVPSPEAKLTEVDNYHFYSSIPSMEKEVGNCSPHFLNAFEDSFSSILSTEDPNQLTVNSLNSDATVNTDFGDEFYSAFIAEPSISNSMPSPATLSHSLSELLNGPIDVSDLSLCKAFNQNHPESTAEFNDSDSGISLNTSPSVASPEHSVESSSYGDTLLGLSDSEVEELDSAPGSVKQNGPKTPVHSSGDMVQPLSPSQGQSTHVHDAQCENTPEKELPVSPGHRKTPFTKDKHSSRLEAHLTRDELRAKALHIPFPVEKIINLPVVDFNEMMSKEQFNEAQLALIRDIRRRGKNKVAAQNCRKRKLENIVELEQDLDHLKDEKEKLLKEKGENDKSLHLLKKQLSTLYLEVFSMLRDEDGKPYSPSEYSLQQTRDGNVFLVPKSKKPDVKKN
The experiment in a line: Activation of Nrf2 (unknown origin) assessed as cellular activity. Also on record: concentration or dose not given beside the values. The settings on record: filed as activator.
As for `Cc1cc(C)cc(Nc2nc(C)c(-c3ccccc3)cc2C(N)=O)c1`, the Activity was -18.1%.

Regarding `Cc1cc(C)cc(Nc2ncc(-c3ccccc3)nc2C#N)c1`, the Activity is -7.8%.

Turning to `N#Cc1c(-c2ccccc2)ccnc1Nc1ccccn1`, the Activity was -78.1%.

For `Cc1cc(Nc2ncc(-c3ccccc3)cc2C#N)ccn1`, the Activity is -20.3%.

As to `Cc1cccc(Nc2ncc(-c3ccccc3)cc2C#N)n1`, the Activity is -13.8%.

Consider `COc1cc(Nc2ncc(-c3ccccc3)nc2C#N)cc(OC)c1`, for which the Activity is -66%.

Consider `Cc1cc(C)cc(Nc2ncc(-c3ccncc3)cc2C#N)c1`, for which the Activity is -42.8%.

As for `Cc1cc(C)cc(Nc2ncc(-c3ccc(Cl)cc3)cc2C#N)c1`, the Activity is -4.9%.

In the case of `Cc1cc(C)cc(Oc2ncc(-c3ccccc3)cc2C#N)c1`, the Activity was -45.4%.

In the case of `Cc1cc(C)cc(Nc2nc3ncccc3cc2C#N)c1`, the Activity was -42.7%.

For `Cc1cc(Nc2ncc(-c3ccccc3)cc2C#N)cc(C)c1C`, the Activity is -32.3%.

In the case of `Cc1cc(N)cc(Nc2nc3ccccc3cc2C#N)c1`, the Activity is -9.5%.

As for `N#Cc1c(-c2ccccc2)ccnc1Nc1cc(CO)ccn1`, the Activity is -31.8%.

Consider `Cc1cc(C)cc(Cc2ncc(-c3ccccc3)cc2C#N)c1`, for which the Activity was -33.9%.

Take `N#Cc1cc(-c2ccccc2)cnc1Nc1ccc(Cl)nn1`: the Activity was -131%.

For the compound `N#Cc1cc(-c2ccccc2)cnc1Nc1cc(C2CC2)ccn1`, the Activity is -23.6%.

As to `COc1ccnc(Nc2nccc(-c3ccccc3)c2C#N)c1`, the Activity was -4.5%.

Regarding `Cc1cc(C)cc(Nc2nc(C)c(C(C)C)cc2C#N)c1`, the Activity is -6.3%.

`COc1cc(OC)cc(-c2cnc(Nc3cc(C)cc(C)c3)c(C#N)c2)c1`: the Activity is -23.3%.

With `CCOC(=O)c1ccnc(Nc2ncc(-c3ccccc3)cc2C#N)c1`, the Activity is -0.1%.

Take `CCCc1nc(Nc2cc(C)cc(C)c2)c(C#N)cc1-c1ccccc1`: the Activity is -11.8%.

For the compound `Cc1cc(C)cc(Nc2ncc(-c3cccnc3)cc2C#N)c1`, the Activity is -8.7%.

In the case of `COc1ccc(-c2cnc(Nc3cc(C)cc(C)c3)c(C#N)c2)cc1`, the Activity was -1.5%.

As to `Cc1ccc(-c2cnc(Nc3cc(C)cc(C)c3)c(C#N)c2)cc1`, the Activity is -29.6%.

In the case of `Cc1cc(Nc2ncc(-c3ccccc3)cc2C#N)nc(C)n1`, the Activity was -33.9%.

System in another data set: not listed separately
The experiment in a line: Solubility of the compound in pH 7.4 PBS buffer.
Details: not given
In kind it is physicochemical.
For `Cc1nc(Nc2cccc(C(C)C)c2)c(C#N)cc1-c1ccccc1`, the concentration in solution (solubility) came to 0.9 µM (≈ 0.295 µg/mL).

Take `Cc1cc(C)cc(Nc2nc(C)c(-c3ccccc3)cc2C#N)c1`: the solubility (in general, the dissolved amount per volume that the medium holds) turned out to be 3 µM (≈ 0.94 µg/mL).

With `Cc1cc(C)cc(Nc2ncc(-c3ccccc3)cc2C#N)c1`, the concentration in solution (solubility) came to 4 µM (≈ 1.2 µg/mL).

A further data set relates to NCI-H460. The data set can be described thus: Induction of cell cycle arrest in human NCI-H460 cells assessed as accumulation of cells at G2/M phase at 10 uM incubated for 24 hrs by PI staining based flow cytometric analysis. In kind it is functional.
Details: not given
A digest of the protocol: (§1)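 A549 or H460 cells synchronized in low-serum medium 12 h, then inhibitor 24 h; propidium iodide staining, flow cytometry, univariate cell-cycle model (Watson pragmatic, G0/1 and G2/M peak constraints); % of total cells as mean ± SE, n = 2-3 independent experiments.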
In the case of `Cc1cc(C)cc(Nc2nc(C)c(-c3ccccc3)cc2C#N)c1`, the result was Active.

The target in a further data set is T1, Nuclear factor erythroid 2-related factor 2 (Homo sapiens). The experiment in a line: Activation of Nrf2 (unknown origin) assessed as cellular activity measured before deprotection of compound. As to conditions: filed as activator.
Regarding `N#Cc1c(-c2ccccc2)ccnc1Nc1cc(CO)ccn1`, the Activity is -4.65%.

Another data set deals with A549. The experiment in a line: Inhibition of cell migration in human A549 cells at 10 uM incubated for 24 hrs by DAPI staining based transwell migration assay relative to control. It counts as functional.
Details: not given
In outline:
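Transwell migration of A549 cells seeded in serum-free medium with DMSO vehicle or compound (1, 5, 10 μmol L⁻¹) in top chamber; bottom medium with compound and 5% FBS chemoattractant; 24 h, filters fixed, unmigrated cells removed, DAPI stain, 9 fields imaged per insert; two inserts per condition, n = 2-3; one- or two-way ANOVA vs vehicle.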
In the case of `Cc1cc(C)cc(Nc2nc(C)c(-c3ccccc3)cc2C#N)c1`, 10 µM produced 65% inhibition.

The next data set deals with MCF7. The experiment in a line: Inhibition of NRF2/ARE (unknown origin) transfected in human MCF7 cells assessed as cellular activity measured before deprotection of compound preincubated with compound for 1 hrs followed by tBHQ addition and measured after 24 hrs by steady-glo luciferase assay relative to control. It counts as cell-based. The settings on record: time 25.0 hrs, dose or concentration not given here.
With `Cc1nc(Nc2cccc(C(C)O)c2)c(C#N)cc1-c1ccccc1` (centres undefined), the inhibition (as a rule, the share of the control response that was lost under treatment) amounted to 26%.

The next data set concerns A549. The data set can be described thus: Induction of cell cycle arrest in human A549 cells assessed as accumulation of cells at G2/M phase at 10 uM incubated for 24 hrs by PI staining based flow cytometric analysis. In kind it is functional.
Details: not given
In outline:
as §1
As to `Cc1cc(C)cc(Nc2nc(C)c(-c3ccccc3)cc2C#N)c1`, the result was Active.

Another data set deals with MCF7. The experiment in a line: Inhibition of NRF2/ARE (unknown origin) transfected in human MCF7 cells assessed as cellular activity preincubated with compound for 1 hrs followed by tBHQ addition and measured after 24 hrs by steady-glo luciferase assay relative to control. As to conditions: time 25.0 hrs, dose or concentration not given here. It counts as cell-based. Also on record: concentration or dose not given beside the values.
Regarding `CC(C)(C)[Si](C)(C)OCc1ccnc(Nc2ncc(-c3ccccc3)cc2C#N)c1`, the inhibition was found to be 43.3%.

Take `Cc1cc(C)nc(Nc2ncc(-c3ccccc3)cc2C#N)c1`: the inhibition amounted to 20%.

On to `CCc1ccnc(Nc2ncc(-c3ccccc3)cc2C#N)c1`, for which the inhibition was determined as 42.3%.

As for `Cc1nc(Nc2cccc(I)c2)c(C#N)cc1-c1ccccc1`, the inhibition worked out at 51.8%.

Turning to `Cc1cc(C)nc(Nc2ncc(-c3ccccc3)cc2C#N)n1`, the inhibition stood at 11.2%.

For `Cc1cc(C)cc(Nc2ncc(-c3cc(Cl)cc(Cl)c3)cc2C#N)c1`, the inhibition is 2.9%.

As to `Cc1cc(C)cc(Nc2ncc(-c3cc(C)cc(C)c3)cc2C#N)c1`, the inhibition came out at 25.1%.

Take `Cc1cncc(Nc2ncc(-c3ccccc3)cc2C#N)n1`: the inhibition was 13.2%.

Take `Cc1nc(C)nc(Nc2ncc(-c3ccccc3)cc2C#N)n1`: the inhibition stood at 9.6%.

As to `Cc1cccc(Nc2nc(C)c(-c3ccccc3)cc2C#N)c1`, the inhibition came out at 40.9%.

On to `Cc1cc(Br)cc(Nc2nc(C)c(-c3ccccc3)cc2C#N)c1`, for which the inhibition amounted to 58.4%.

`Cc1nc(Nc2cccc(C(C)C)c2)c(C#N)cc1-c1ccccc1`: the inhibition is 55.2%.

`COc1ccnc(Nc2ncc(-c3ccccc3)cc2C#N)c1`: the inhibition was determined as 39.7%.

On to `Cc1cc(C)cc(Nc2ncc(-c3ccccc3Cl)cc2C#N)c1`, for which the inhibition stood at 32.9%.

Turning to `Cc1cc(Nc2nc(C)c(-c3ccccc3)cc2C#N)cc(C)c1C`, the inhibition was 37.2%.

Regarding `Cc1cc(C)cc(Nc2nc3ccccc3cc2C#N)c1`, the inhibition was 21.2%.

Consider `N#Cc1c(-c2ccccc2)ccnc1Nc1cc(Br)ccn1`, for which the inhibition was determined as 7.5%.

Consider `Cc1cc(C)cc(Nc2nc(C)c(-c3ccccc3)cc2C#N)c1`, for which the inhibition amounted to 54.6%.

Turning to `Cc1cc(C)cc(Nc2nc(C)c(-c3cccc(Cl)c3)cc2C#N)c1`, the inhibition was determined as 49.2%.

Consider `Cc1ccnc(Nc2nccc(-c3ccccc3)c2C#N)c1`, for which the inhibition was determined as 35.4%.

Regarding `N#Cc1cc(-c2ccccc2)cnc1Nc1cnccn1`, the inhibition amounted to 28.3%.

As to `Cc1nc(Nc2cc(Cl)cc(Cl)c2)c(C#N)cc1-c1ccccc1`, the inhibition came out at 15.7%.

On to `Cc1cc(C)cc(Nc2nc(-c3ccccc3)ccc2C#N)c1`, for which the inhibition worked out at 3.7%.

For `Cc1cc(C)cc(Nc2nccc(-c3ccccc3)c2C#N)c1`, the inhibition stood at 39%.

In the case of `Cc1nc(Nc2cccc(CO)c2)c(C#N)cc1-c1ccccc1`, the inhibition was found to be 16.7%.

For the compound `Cc1ccc(C)c(Nc2nc(C)c(-c3ccccc3)cc2C#N)c1`, the inhibition was 51%.

In the case of `Cc1cncc(Nc2ncc(-c3ccccc3)cc2C#N)c1`, the inhibition amounted to 25.3%.

With `CC(=O)N(c1cc(C)cc(C)c1)c1nc(C)c(-c2ccccc2)cc1C#N`, the inhibition was 12.5%.

With `Cc1cc(C)cc(Nc2ncc(-c3cccc(O[Si](C)(C)C(C)(C)C)c3)cc2C#N)c1`, the inhibition amounted to 12.6%.

Regarding `Cc1cc(C)cc(Nc2ncc(-c3cccc(Cl)c3)cc2C#N)c1`, the inhibition was determined as 18.2%.

As for `Cc1cc(C)cc(Nc2ncc(-c3ccccc3)cc2C#N)c1`, the inhibition was 38.4%.

`Cc1nc(Nc2cc(Br)cc(Br)c2)c(C#N)cc1-c1ccccc1`: the inhibition was determined as 7.7%.

In the case of `Cc1cc(C)cc(Nc2nc(C)ccc2C#N)c1`, the inhibition was 6.1%.

Take `Cc1nc(Nc2cccc(C(C)O)c2)c(C#N)cc1-c1ccccc1` (centres undefined): the inhibition worked out at 5.2%.

For the compound `N#Cc1cc(-c2ccccc2)cnc1Nc1ccccn1`, the inhibition amounted to 25.5%.

`N#Cc1cc(-c2ccccc2)cnc1Nc1cc(C(F)(F)F)ccn1`: the inhibition amounted to 55.3%.

Turning to `Cc1cc(C)cc(N(C)c2nc(C)c(-c3ccccc3)cc2C#N)c1`, the inhibition amounted to 21.9%.

As for `Cc1cc(Nc2nc(C)c(-c3ccccc3)cc2C#N)cc(C)c1Br`, the inhibition is 25.7%.
